From PubChem
Compounds with a hit are over-represented: about 0.62% of the library has one in this group of screens.
ABCB1 inh – ABCB1 efflux pump inhibitors, primary screen, cell-based, multiplex, flow cytometry, ABCG2 counter-screen; ATP-dependent translocase ABCB1 (Homo sapiens), P08183; CCRF-Adr cells, JC-1 efflux; inhibition, % at 6.6 µM; actives 0.067% (n = 190,000); AID 1326, 2008; in the data active means inhibition above about 40%;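 further: 0% = vehicle and 100% = reference inhibitor; higher value means more JC-1 retained so stronger ABCB1 efflux block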
MDM2 E3 inh – MDM2-luciferase reporter signal enhancers, primary screen, MDM2 E3 ligase inhibitor project, cell-based, luminescence, 1536-well; cell-based MDM2 ubiquitination luciferase reporter, 2 h; 0 = plate control, 100 = twice control, blank-subtracted; signal enhancement, % at 5 µM; E3 ubiquitin-protein ligase Mdm2 (Homo sapiens), Q00987; actives 0.11% (n = 210,000);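 active means signal enhancement of 30% or more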;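 further: luminescence tracks abundance of the self-degrading MDM2-luciferase fusion protein; higher signal means inhibition of MDM2 E3 ligase activity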
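system = mammalian cells stably expressing self-ubiquitinating, self-degrading MDM2 E3–luciferase fusion | quantity = 2000 cells per well seeded | incubation = 4 h cell settling then 2 h compound exposure, 37 °C | signal = SteadyLite luminescence, 15 min reagent step | benchmarks = plate control and blank wells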
Arbovirus inh – antivirals against arbovirus infection, primary screen, cell-based, full library, 10K replicate subset. AID 1251, 2008. actives 0.37% (n = 200,000). arbovirus infection cell-based antiviral screen. inhibition, % at 10 µM; in the data active means inhibition above about 30%
Rad51 HR inh – human RAD51 strand exchange inhibitors, primary screen, biochemical, fluorescence | DNA repair protein RAD51 homolog 1 (Homo sapiens), Q06609 | hRad51 DNA strand exchange, fluorescence dequenching | inhibition, % at 10 µM | actives 0.085% (n = 200,000) | AID 1385, 2008;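 active means inhibition above 40% at the single screening dose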;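 further: 0% = DMSO control wells and 100% = blanks with heterologous ssDNA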
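Read-out basis: percent inhibition relative to plate controls and blanks / Assay system: human Rad51 nucleoprotein filaments preassembled on unlabelled ssDNA / Timing: filaments 15 min 37 °C, then compound 30 min / Control set: per-plate controls and blanks / Technique: fluorescence dequenching at 485/520 nm / Compound: 10 µM final, single point / Also added: Fluorescein- and BHQ1-tagged 47-mer duplex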
ABCG2 block – ABCG2 efflux pump inhibitors, primary screen, multiplex with ABCB1, IgMXP3 cells, flow cytometry; JC-1 efflux; inhibition, % at 6.6 µM; actives 0.1% (n = 190,000); AID 1325, 2008;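 active means inhibition above 80%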;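 further: 0% = DMSO and 100% = nicardipine control wells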
Target sequence (Q9UNQ0 whole entry, looked up): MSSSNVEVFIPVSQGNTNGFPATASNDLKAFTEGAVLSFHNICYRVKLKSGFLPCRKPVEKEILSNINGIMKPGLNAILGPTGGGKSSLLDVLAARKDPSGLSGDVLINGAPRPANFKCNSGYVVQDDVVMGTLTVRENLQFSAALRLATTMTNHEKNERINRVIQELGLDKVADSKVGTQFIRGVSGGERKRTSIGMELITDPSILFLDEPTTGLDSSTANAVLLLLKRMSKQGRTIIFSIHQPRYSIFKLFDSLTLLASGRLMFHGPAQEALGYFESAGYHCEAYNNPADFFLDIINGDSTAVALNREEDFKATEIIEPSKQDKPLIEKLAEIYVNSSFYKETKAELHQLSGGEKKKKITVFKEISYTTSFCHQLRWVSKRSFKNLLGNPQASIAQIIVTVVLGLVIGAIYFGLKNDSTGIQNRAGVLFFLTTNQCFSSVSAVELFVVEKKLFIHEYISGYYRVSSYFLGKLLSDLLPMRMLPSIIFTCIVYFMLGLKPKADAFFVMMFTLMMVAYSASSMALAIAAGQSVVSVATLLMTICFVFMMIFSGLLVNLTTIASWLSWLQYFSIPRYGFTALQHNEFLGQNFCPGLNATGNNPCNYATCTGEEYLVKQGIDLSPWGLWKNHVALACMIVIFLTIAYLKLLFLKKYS
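Test system: ABCG2 IgMXP3 and barcoded ABCB1 CCRF-Adr cell mix; Schedule: cells with compound and JC-1, 10 min at 25 °C, rotating, no wash; Technique: flow cytometry of retained JC-1 fluorescence; Measure: % inhibition of efflux relative to nicardipine and DMSO; Controls: nicardipine high and DMSO low controls.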
An asterisk follows results filed as active; i = inactive; . = no result given; + = active, no number; ! = not confirmed by another sample.

SMILES	ABCB1 inh	MDM2 E3 inh	Arbovirus inh	Rad51 HR inh	ABCG2 block
CS(=O)(=O)Nc1cccc(C2=NN(S(C)(=O)=O)C(c3ccccc3)C2)c1 (configuration not stated)	1.6	-0.9	1.3	42.7*	1.8
CCN1/C(=C/c2ccc3cc(C)ccc3[n+]2CC)Sc2cc(C)c(C)cc21	5.2	-43.8	-34.7	-219.8	46.8
CCCNC(=O)NC(=O)CSc1nc2cc(C(=O)OC)ccc2c(=O)n1-c1ccccc1	6.9	-12.7	9.4	5.8	21.1
O=C(Nc1ccc(F)cc1)c1ccccc1S(=O)(=O)c1ccccc1[N+](=O)[O-]	2.5	48.8*	-1.0	10.6	8.5
CC(NC(=S)N1CCN(c2ccccc2)CC1)c1ccccc1 (configuration not stated)	.	.	.	7.6	.
COc1ccc(C2CC(=O)c3cnn(-c4nc(C)cc(C)n4)c3C2)cc1OC (configuration not stated)	.	-2.0	.	-10.9	.
O=c1[nH]c(CSc2nc3ccccc3[nH]2)nc2c1cnn2-c1ccccc1	0.1	-8.4	18.9	3.8	8.8
O=c1[nH]c(=O)n(C(c2ccccc2)c2ccccc2)cc1Br	0.4	-2.5	31.5*	25.8	5.5
CCOC(=O)C(NC(C)=O)(Nc1ccc(S(=O)(=O)Nc2cc(C)on2)cc1)C(F)(F)F (configuration not stated)	0.4	2.0	6.7	40.9*	2.1
NNC(=O)c1ccc(CSc2n[nH]c(=O)[nH]c2=O)cc1	.	-4.2	.	8.4	.
Cc1ccc(CNC(=O)COC(=O)Cn2nc(C)c([N+](=O)[O-])c2C)cc1	1.3	3.5	1.5	-150.7	17.5
CC(C)CCN(C(=S)NC(=O)C1CCCCC1)c1c(N)n(Cc2ccccc2)c(=O)[nH]c1=O	0.9	-16.9	31.8*	-3.1	3.8
O=C(/C=C/c1ccccc1)Nc1scc(-c2ccccc2)c1C(=O)O	-0.5	-24.2	73.2*	-7.3	-0.7
N[C@@H](Cc1cc(I)c(Oc2ccc(O)c(I)c2)c(I)c1)C(=O)O	-1.5	.	47.4*!	2.6	-4.6
Cc1ccccc1-n1nc(CSc2nc3ccccc3[nH]2)c(-c2ccccc2)c1N	4.7	-0.7	39.9*	-3.9	12.7
CC1Cc2ccccc2N1C(=O)CSc1ccccc1 (configuration not stated)	0.2	5.8	30.5*	1.9	1.5
Fc1ccccc1NC(=S)Nc1ccc(CN2CCOCC2)cc1	-0.3	.	1.9	.	-0.5
CC(Sc1nnc2ccccn12)C(=O)Nc1ccc2c(c1)OCO2 (configuration not stated)	0.1	-8.9	2.0	-7.3	0.1
c1ccc(SCCOCCN2CCc3ccccc3C2)cc1	0.0	-5.1	-4.2	2.2	2.3
CC1(C)C(CSc2nc3ccccc3[nH]2)C1(Cl)Cl (configuration not stated)	2.4	12.2	1.3	.	24.5
CCN1CCN(c2nc(-c3ccccn3)nc3ccccc23)CC1	0.6	-8.6	-10.7	8.3	1.2
O=C(CC(C(=O)NCc1ccccc1)c1nc2ccccc2c(=O)[nH]1)NCc1ccccc1 (configuration not stated)	.	-9.6	.	-8.2	.
CCOC(=O)N1CCN(C(=O)CSCC(=O)N=c2sc3ccccc3n2C)CC1	0.6	-4.0	7.1	104.8*	1.3
CC(NC(=O)/C(C#N)=C1\N=C(NC(=O)c2cccs2)c2ccccc21)c1ccccc1 (configuration not stated)	0.9	-1.1	-8.7	-25.5	21.9
CC(C)(C)C1CCc2c(sc(NC(=O)C3CC=CCC3C(=O)O)c2C#N)C1 (configuration not stated)	0.6	-8.7	35.6*	-0.2	1.1
SMILES	ABCB1 inh	MDM2 E3 inh	Arbovirus inh	Rad51 HR inh	ABCG2 block
COc1ccc(C(=O)Nc2ccc([N+](=O)[O-])cn2)c(OC)c1	1.1	-48.5	-17.2	-12.0	37.0
COc1cccc(NC(=O)c2cc(-c3cccnc3)nc3c(Cl)cccc23)c1	0.5	-10.0	-10.4	45.4*	1.6
CC1(C)CC(NCCN2CCN(C3=CC(=C(C#N)C#N)CC(C)(C)C3)CC2)=CC(=C(C#N)C#N)C1	-0.1	-18.3	-7.3	6.1	5.0
Cc1ccc(-c2cc(-c3ccccc3)no2)c(O)c1	0.1	-47.1	35.8*	-0.6	0.1
N#CCSc1nc(N)c(C#N)c(C2CCCCC2)c1C#N	-3.0	2.4	34.1*	9.9	-2.3
Nn1c(Cc2cccc3ccccc23)nnc1SCc1c(Cl)cccc1Cl	1.2	.	-15.5	.	2.4
CCOC(=O)N1CCN(CC(=O)Nc2cc(OCC)ccc2OCC)CC1	1.0	1.8	-6.3	0.2	29.5
CCN1/C(=C/c2ccc3cc(C)ccc3[n+]2CC)Sc2ccccc21	.	-59.6	-35.7	-214.6	+
CS(=O)(=O)N(CC(=O)N1CCCCC1)c1cccc(F)c1	0.4	1.2	3.7	36.1	-0.6
COc1ccc(NC(=O)c2c[nH]n3c(=O)cc(C4CCN(C(=O)OC(C)(C)C)CC4)nc23)cc1Cl	-2.1	-26.0	48.6*	.	-4.2
O=C(OCc1cc([N+](=O)[O-])cc2c1OCOC2)c1ccccn1	0.3	-9.2	9.4	6.4	4.2
Cc1ccc2nc(N3C(=O)C(O)=C(C(=O)c4ccc(C)o4)C3c3cccc(O)c3)sc2c1 (configuration not stated)	-0.9	-17.5	76.4*	-11.8	-1.9
Nn1c(SCC(=O)Nc2ccccc2F)nnc1-c1cccnc1	0.0	-14.9	-5.0	4.7	-0.2
CCCCC(Nc1ncnc2ccccc12)C(=O)O (configuration not stated)	-0.1	1.0	4.1	72.9*	0.4
COc1ccc(Cn2c(C)c(C)c(C#N)c2NC(=O)Nc2cccc(C)c2)cc1	2.5	-21.1	52.1*	-6.3	21.0
C/C(=N\Nc1nc2ccccc2[nH]1)c1ccc2c(c1)OCO2	1.8	-3.1	36.4*	8.9	12.7
CCOC(=O)c1c(NC(=S)Nc2ccccc2)sc2c1CCN(CC)C2	-0.6	50.7*	11.8	-47.3	-1.7
COc1ccc(OCC(=O)N/N=C(\C)CC(=O)Nc2cccc([N+](=O)[O-])c2)cc1	0.2	32.1*	2.9	-0.6	11.3
CCN(CC)c1ccc(/C=c2\sc3nc4ccccc4n3c2=O)c(O)c1	0.1	-11.2	24.7	-98.5	-0.4
CC1(C)CCC23CC[C@]4(C)C(OC2=O)(C3C1)[C@H]1O[C@H]1C1[C@@]2(C)CC[C@@H](O)C(C)(C)C2CC[C@]14C (some centres not stated)	.	.	.	4.8	.
Cc1cccc(NC2=NCC(=O)N2Cc2cccs2)c1	0.2	-13.4	1.9	-0.9	0.2
C(=N\Nc1nc(-c2ccccc2)cs1)/c1cccs1	-0.5	-11.4	34.8*	-3.0	-0.8
C=C1CCN(C(C(=O)OC)C(C)C)S(=O)(=O)c2ccccc21 (configuration not stated)	.	33.4*	.	-4.9	.
Cc1cc(/C=c2\sc3nc4ccccc4n3c2=O)c(C)n1-c1ccc(C(=O)O)cc1	0.7	-17.0	37.2*	-37.7	2.1
